According to ChEMBL document CHEMBL4033692, “Synthesis and biological research of novel azaacridine derivatives as potent DNA-binding ligands and topoisomerase II inhibitors” (Bioorg Med Chem, 2017):
pIC50: −log10 of the molar value. Activity calls are given as the source filed them. The calls are words filed in the database; no cut-off is given here.

Columns and labels:
K562 = experiment: Antiproliferative activity against human K562 cells after 48 hrs by MTT assay; assay type: functional, cell-based; conditions: K562, 48 h
Summary of the method: (§1)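 MTT assay. Cells were seeded at 5-10×10^3 per well and incubated overnight at 37 °C under 5% CO2. Graded compound concentrations or equal DMSO in fresh medium were then added for 48 h. MTT (5 mg/mL stock) was added for a further 4 h, formazan was dissolved in DMSO, and A490 was read. IC50 is given as mean ± S.D. of three experiments in triplicate.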

HepG2 = experiment: Antiproliferative activity against human HepG2 cells after 48 hrs by MTT assay; assay type: functional, cell-based; conditions: HepG2, 48 h; summary of the method: as §1
Homo sapiens [1] = species on record: Homo sapiens; experiment: Inhibition of human topoisomerase-2 at 10 uM using supercoiled pBR322 DNA as substrate after 10 to 15 mins by ethidium bromide staining based electrophoresis relative to control
Summary of the method: (§2)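 Relaxation of supercoiled pBR322 (500 ng) by 1 unit of human Top I or Top II, with or without compound in reaction buffer. Reactions ran 10-15 min at 37 °C and were stopped with loading buffer. Products were run on 1% agarose in TAE at 90 V for 25 min and stained with ethidium bromide under UV. Controls were CPT (Top I) and m-AMSA (Top II).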

Homo sapiens [2] = species on record: Homo sapiens; experiment: Inhibition of human topoisomerase-2 at 50 uM using supercoiled pBR322 DNA as substrate after 10 to 15 mins by ethidium bromide staining based electrophoresis relative to control; summary of the method: as §2
HeLa = experiment: Antiproliferative activity against human HeLa cells after 48 hrs by MTT assay; assay type: functional, cell-based; summary of the method: as §1
U-937 [3] = experiment: Antiproliferative activity against human U937 cells after 48 hrs by MTT assay; assay type: functional, cell-based; conditions: U-937, 48 h; summary of the method: as §1
[4] = Antiproliferative activity against human QSG7701 cells after 48 hrs by MTT assay; assay type: cell-based; conditions: QSG7701, 48 h; summary of the method: as §1
Homo sapiens [5] = species on record: Homo sapiens; experiment: Inhibition of human topoisomerase-2 at 50 to 100 uM using supercoiled pBR322 DNA as substrate after 10 to 15 mins by ethidium bromide staining based electrophoresis; summary of the method: as §2
U-937 [6] = experiment: Induction of apoptosis in human U937 cells assessed as late apoptotic cells at 1 uM after 48 hrs by Annexin-V FITC/propidium iodide staining based flow cytometry (reference value: 0.144%); assay type: functional
Summary of the method: (§3)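 U937 cells were treated for 48 h at 0, 1 or 2.5 µM. Phosphatidylserine externalization (Annexin V-FITC) and membrane integrity (PI) were then read by flow cytometry using a kit per the manufacturer's instructions.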

Bos taurus [7] = species on record: Bos taurus; experiment: Binding affinity to calf thymus DNA after 5 mins by UV-Visible absorption spectral analysis
Summary of the method: (§4)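 UV-vis titration in Tris-HCl pH 7.4 in a 1.0 cm quartz cell. Compound was at 40 µM (added from a 5 mM DMSO stock) with ct DNA at final 0, 0.75, 2.25, 3.75, 6.00 and 9.75 µM. Each mixture was incubated 5 min before the absorption spectrum was recorded.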

U-937 [8] = experiment: Induction of apoptosis in human U937 cells assessed as necrotic cells at 2.5 uM after 48 hrs by Annexin-V FITC/propidium iodide staining based flow cytometry relative to control; assay type: functional; summary of the method: as §3
U-937 [9] = experiment: Induction of apoptosis in human U937 cells assessed as early apoptotic cells at 2.5 uM after 48 hrs by Annexin-V FITC/propidium iodide staining based flow cytometry (reference value: 7.42%); assay type: functional; summary of the method: as §3
U-937 [10] = experiment: Induction of apoptosis in human U937 cells assessed as live cells at 2.5 uM after 48 hrs by Annexin-V FITC/propidium iodide staining based flow cytometry (reference value: 92.4%); assay type: functional; summary of the method: as §3
U-937 [11] = experiment: Induction of apoptosis in human U937 cells assessed as early apoptotic cells at 1 uM after 48 hrs by Annexin-V FITC/propidium iodide staining based flow cytometry (reference value: 7.42%); assay type: functional; summary of the method: as §3
U-937 [12] = experiment: Induction of apoptosis in human U937 cells assessed as live cells at 1 uM after 48 hrs by Annexin-V FITC/propidium iodide staining based flow cytometry (reference value: 92.4%); assay type: functional; summary of the method: as §3
U-937 [13] = experiment: Induction of apoptosis in human U937 cells assessed as increase in cleaved caspase-8 protein expression at 1 to 2.5 uM after 48 hrs by Western blot analysis; assay type: functional, cell-based
Summary of the method: (§5)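 U937 cells in dishes were exposed to 1 or 2.5 µM for 48 h and lysed on ice for 0.5 h. Protein was quantified by BCA, run on 12% SDS-PAGE and transferred to PVDF. Membranes were blocked in 5% milk for 1 h, and primary antibody was applied overnight at 4 °C. Cleaved caspase-3/7/8 was detected with β-actin as loading control.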

A549 = experiment: Antiproliferative activity against human A549 cells after 48 hrs by MTT assay; assay type: functional, cell-based; conditions: A549, 48 h; summary of the method: as §1
Bos taurus [14] = species on record: Bos taurus; experiment: Binding affinity to calf thymus DNA after 5 mins by fluorescence emission spectral analysis
Summary of the method: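 Fluorescence titration in Tris-HCl pH 7.4. Compound came from a 5 mM DMSO stock, with ct DNA at final 0, 0.2, 0.7, 1, 1.5 and 2.5 µM. Mixtures were incubated 5 min before emission spectra were recorded. Quenching was fitted to F0/F = 1 + Kq[Q].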

[15] = Safety index, ratio of compound IC50 to m-AMSA IC50 for human QSG7701 cells; assay type: ADME, cell-based; conditions: read-out: Ratio IC50
Bos taurus [16] = species on record: Bos taurus; experiment: Binding affinity to calf thymus DNA assessed as bathochromic shift at 40 uM after 5 mins by UV-Visible absorption spectral analysis; summary of the method: as §4
U-937 [17] = experiment: Induction of apoptosis in human U937 cells assessed as late apoptotic cells at 2.5 uM after 48 hrs by Annexin-V FITC/propidium iodide staining based flow cytometry (reference value: 0.144%); assay type: functional; summary of the method: as §3
U-937 [18] = experiment: Induction of apoptosis in human U937 cells assessed as increase in cleaved caspase-7 protein expression at 1 to 2.5 uM after 48 hrs by Western blot analysis; assay type: functional, cell-based; summary of the method: as §5
U-937 [19] = experiment: Induction of apoptosis in human U937 cells after 48 hrs by Annexin-V FITC/propidium iodide staining based flow cytometry; assay type: functional, cell-based; summary of the method: as §3
U-937 [20] = experiment: Induction of apoptosis in human U937 cells assessed as increase in cleaved caspase-3 protein expression at 1 to 2.5 uM after 48 hrs by Western blot analysis; assay type: functional, cell-based; summary of the method: as §5
U-937 [21] = experiment: Induction of apoptosis in human U937 cells assessed as necrotic cells at 1 uM after 48 hrs by Annexin-V FITC/propidium iodide staining based flow cytometry relative to control; assay type: functional; summary of the method: as §3
[22] = target: T1, DNA topoisomerase 1 (Homo sapiens) (UniProt P11387); experiment: Inhibition of human topoisomerase-1 at 100 uM using supercoiled pBR322 DNA as substrate after 10 to 15 mins by ethidium bromide staining based electrophoresis; summary of the method: as §2
T1 sequence (whole entry): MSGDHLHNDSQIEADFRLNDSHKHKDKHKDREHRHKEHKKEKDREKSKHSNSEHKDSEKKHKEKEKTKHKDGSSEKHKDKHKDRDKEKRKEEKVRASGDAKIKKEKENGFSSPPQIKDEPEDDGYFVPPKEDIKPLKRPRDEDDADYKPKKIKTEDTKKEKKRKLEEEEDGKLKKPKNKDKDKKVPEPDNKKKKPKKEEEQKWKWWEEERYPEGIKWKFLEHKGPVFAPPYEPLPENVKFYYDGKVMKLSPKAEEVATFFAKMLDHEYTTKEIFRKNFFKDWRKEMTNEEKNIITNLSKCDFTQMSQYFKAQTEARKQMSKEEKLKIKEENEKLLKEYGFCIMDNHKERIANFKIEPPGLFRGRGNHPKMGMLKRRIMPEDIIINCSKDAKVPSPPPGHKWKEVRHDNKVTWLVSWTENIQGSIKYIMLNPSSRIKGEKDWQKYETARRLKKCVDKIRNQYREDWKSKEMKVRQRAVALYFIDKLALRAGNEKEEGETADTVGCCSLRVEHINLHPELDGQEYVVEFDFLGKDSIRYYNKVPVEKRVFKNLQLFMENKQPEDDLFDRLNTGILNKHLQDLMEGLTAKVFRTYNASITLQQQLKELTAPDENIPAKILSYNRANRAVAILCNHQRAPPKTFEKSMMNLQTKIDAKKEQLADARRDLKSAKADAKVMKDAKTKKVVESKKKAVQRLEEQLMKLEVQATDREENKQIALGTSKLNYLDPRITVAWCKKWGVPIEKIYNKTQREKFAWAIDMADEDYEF

Compound	pIC50 (K562)	pIC50 (HepG2)	inhibition (Homo sapiens [1]) [%]	inhibition (Homo sapiens [2])	pIC50 (HeLa)	pIC50 (U-937 [3])	pIC50 [4]	topoisomerase II inhibition (active/inactive) (Homo sapiens [5])	further results
COc1ccc2nc3cc(Cl)ccc3c(NCc3nc4ccccc4[nH]3)c2c1	< 4.70	< 4.70	–	–	–	–	–	–	–
COc1cc(NS(C)(=O)=O)ccc1Nc1c2ccccc2nc2ccccc12 [AMSACRINE]	6.06	5.28	56.9	Active	4.72	6.21	5.19	–	–
COc1ccc2nc3cc(Cl)ccc3c(Nc3cccc(F)c3)c2n1	4.81	< 4.70	> 40	> 50%	–	< 4.70	–	Active	–
COc1ccc2nc3cc(Cl)ccc3c(Nc3ccccc3F)c2n1	4.96	< 4.70	–	28.1%	–	< 4.70	–	Active	–
COc1ccc2nc3cc(Cl)ccc3c(NCc3nc4ccccc4[nH]3)c2n1	5.22	5.18	–	> 50%	4.90	6.24	4.53	Active	Activity (U-937 [6]): 6.48%; Kb (Bos taurus [7]): 3.34 ×10⁵ /M; Activity (U-937 [8]): 0.322%; Activity (U-937 [9]): 26.2%; Activity (U-937 [10]): 61.3%; Activity (U-937 [11]): 17.5%; Activity (U-937 [12]): 75.8%; Activity (U-937 [13]): Active; pIC50 (A549): 5.32; Kq (Bos taurus [14]): 2.34 ×10⁵ /M; selectivity ratio [15]: > 3; Activity (Bos taurus [16]): Active; Activity (U-937 [17]): 12.2%; Activity (U-937 [18]): Active; Activity (U-937 [19]): Dose-dependent effect; Activity (U-937 [20]): Active; Activity (U-937 [21]): 0.227%
COc1ccc2nc3cc(Cl)ccc3c(Nc3ccncc3)c2n1	4.86	< 4.70	> 40	> 50%	–	< 4.70	–	Active	–
COc1ccc2nc3cc(Cl)ccc3c(Nc3ccc(C)cc3C)c2n1	4.85	< 4.70	–	> 50%	–	< 4.70	–	Active	–
COc1ccc(Nc2c3ccc(Cl)cc3nc3ccc(OC)nc23)cc1	4.86	< 4.70	–	> 50%	–	< 4.70	–	Active	–
COc1ccc2nc3cc(Cl)ccc3c(Nc3ccc(F)cc3)c2n1	4.78	< 4.70	> 40	> 50%	–	< 4.70	–	Active	–
COc1ccc2nc3cc(Cl)ccc3c(Nc3ccccc3Cl)c2n1	5.21	< 4.70	> 40	> 50%	–	< 4.70	–	Active	–
COc1ccc2nc3cc(Cl)ccc3c(NCc3nc4ccccc4n3CCN(C)C)c2n1	5.12	< 4.70	75.1	> 50%	4.83	6.12	4.67	Active	inhibition [22]: Active; pIC50 (A549): 4.88
CC[C@@]1(O)C(=O)OCc2c1cc1n(c2=O)Cc2cc3ccccc3nc2-1 [CAMPTOTHECIN]	–	5.31	–	–	5.42	–	> 6.00	–	pIC50 (A549): > 6.00
